Measured values pooled from the literature.
Each line is one published result; the experiments were not run side by side.
Target: Casein kinase I isoform epsilon (CSNK1E, Homo sapiens, UniProt P49674)

For `O=C(NCCCNc1nc(Nc2cccc(NC(=O)N3CCCC3)c2)ncc1I)c1cccs1`, the inhibition was -16% (enzyme activity; inhibitor; 1 µM).
With `Cc1sc(C(=O)NC2COC2)cc1-n1cc(NC(=O)Nc2c(F)cccc2Cl)cn1` the remaining activity was 97.9% (enzyme activity; inhibitor; 10 µM).
`O=c1c2ccccc2[nH]c(=S)n1CCN1CCC(=C(c2ccc(F)cc2)c2ccc(F)cc2)CC1` has a remaining activity of 100% (enzyme activity; inhibitor; 0.5 µM).
With `O=C(NS(=O)(=O)c1ccc(NCC2CCOCC2)c([N+](=O)[O-])c1)c1ccc(N2CCN(Cc3ccc(C(F)(F)F)cc3-c3ccc(Cl)cc3)CC2)cc1Oc1cnc2[nH]ccc2c1` the remaining binding was 95% (cell-free assay; competition with immobilised ligand; 1 µM).
`CC(C)(C)c1nc(-c2cccc(NS(=O)(=O)c3c(F)cccc3F)c2F)c(-c2ccnc(N)n2)s1` gave a remaining activity of 89% (enzyme activity; inhibitor; radiometric; 1 µM).
The remaining activity of `O=C(Nc1cnn(-c2csc(C(=O)NC3COC3)c2)c1)Nc1ccccc1Cl` is reported as 89.6% (enzyme activity; inhibitor; 5 µM).
`CN(C)CC#Cc1ccc(OCCCc2sc(N3CCc4cccc(C(=O)Nc5nc6ccccc6s5)c4C3)nc2C(=O)O)c(F)c1` gave a remaining binding of 86% (cell-free assay; competition with immobilised ligand; 1 µM).
With `N#CCCc1ccc2c(c1)-c1[nH]c3ccc([N+](=O)[O-])cc3c1CC(=O)N2` the remaining signal was 91.4% (cell-free assay; 0.5 µM).
The ΔTm of `Cn1c2c(c3ccc(Cl)c(Cl)c31)C(C#N)C(C)(C)NC2=O` (centres unmarked) is reported as 1.3 °C (thermal stability; DSF; 10 µM).
The inhibition of `CCCS(=O)(=O)Nc1ccc(F)c(C(=O)c2c[nH]c3ncc(-c4ccc(Cl)cc4)cc23)c1F` is reported as < 10% (enzyme activity; inhibitor; 1 µM).
`CN(C)C(=O)Cn1cc(-c2nc(C3(c4ccc(-c5cnc(N)nc5)cc4)CC3)no2)cn1` gave a remaining binding of 100% (cell-free assay; competition with immobilised ligand; 1 µM).
`COc1cc2ncnc(Nc3ccc(F)c(Cl)c3)c2cc1OCCCN1CCOCC1` gave a remaining activity of 106% (enzyme activity; 0.5 µM).
For `O=C(O)c1cc(-c2ccc(C3CCNCC3)cc2)c2ccc(-c3ccc(C(F)(F)F)cc3)cc2c1`, the remaining binding was 100% (cell-free assay; competition with immobilised ligand; 1 µM).
`COc1cc2c(N3CCN(C(=O)Nc4ccc(OC(C)C)cc4)CC3)ncnc2cc1OCCCN1CCCCC1` has a remaining signal of 99.1% (cell-free assay; 0.5 µM).
The ΔTm of `Cn1c2c(c3ccccc31)C(C#N)C(C)(C)NC2=O` (centres unmarked) is reported as 0.8 °C (thermal stability; DSF; 10 µM).
The remaining binding of `O=C(Nc1cccnn1)N1CC(C/C=C/c2cncc(Oc3ccc(C(F)(F)F)cn3)n2)C1` is reported as 100% (cell-free assay; competition with immobilised ligand; 1 µM).
With `COc1cc2ncnc(Nc3ccc(Oc4ccccc4)c(C)c3C)c2cc1OC` the inhibition was 0% (enzyme activity; inhibitor; 1 µM).
The remaining activity of `CS(=O)(=O)CCNCc1ccc(-c2ccc3ncnc(Nc4ccc(OCc5cccc(F)c5)c(Cl)c4)c3c2)o1` is reported as 99.4% (enzyme activity; 0.5 µM).
For `Cn1c2c(Cl)c(Cl)ccc2c2cc(N)[nH]c(=O)c21`, the ΔTm was 0.5 °C (thermal stability; DSF; 10 µM).
`CC1=C(C#N)C(c2ccc3c(c2)c(NC(=O)c2ccccc2C)nn3C)C(C#N)=C(C)N1` gave a remaining binding of 100% (cell-free assay; competition with immobilised ligand; 1 µM).
`CCN1/C(=C/C(C)=O)Sc2ccc(OC)cc21` has a remaining activity of 60.1% (enzyme activity; 0.5 µM).
`CCCCN(CCCC)C(=O)CN1C[C@H](c2cc(OC)c3c(c2)OCO3)[C@@H](C(=O)O)[C@@H]1CC(C)(C)CCC` has a remaining binding of 100% (cell-free assay; competition with immobilised ligand; 1 µM).
For `O=C1NC(=O)c2cc(Nc3ccc(F)cc3)c(Nc3ccc(F)cc3)cc21`, the remaining activity was 98% (enzyme activity; inhibitor; 0.5 µM).
